# The source made the active and inactive calls. The calls are words filed in the database; no cut-off is given here.
# How the values were obtained:
# MCF7 [1] = assay: Growth inhibition of human MCF7 cells after 72 hrs by Calcein AM dye based fluorescence assay; format: functional; conditions: MCF7, 72 h
# Procedure, shortened: (§1)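 Cells in DMEM with 10% FBS at 37 °C, 5% CO2, treated in triplicate with six doses for 72 h. Calcein AM was added for 1 h and live-cell fluorescence read at 485/538 nm. GI50 was taken from dose-response curves.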
# [2] = biological target: Cyclin-dependent kinase 1 (Homo sapiens) (UniProt P06493); assay: Inhibition of CDK1 (unknown origin)
# K562 [3] = assay: Growth inhibition of human K562 cells after 72 hrs by Calcein AM dye based fluorescence assay; format: functional; conditions: K562, 72 h; procedure, shortened: as §1
# MCF7 [4] = assay: Cell cycle arrest in human MCF7 cells assessed as accumulation at G2/M phase at 10 uM after 24 hrs by propidium iodide staining-based flow cytometric analysis (reference value: 5.3%); format: functional
# Procedure, shortened: (§2)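 MCF-7 cells in DMEM with 10% FBS and penicillin/streptomycin at 37 °C, 5% CO2. Asynchronous cells were treated 24 h, PBS-washed, trypsinized and quenched with 0.1% trypsin inhibitor. Staining used 5× citrate/IGEPAL/spermine/Tris buffer (pH 7.6) with 50 μg/mL propidium iodide. DNA content was read by 488 nm flow cytometry and cell-cycle phases modelled.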
# K562 [5] = assay: Cell cycle arrest in human K562 cells assessed as accumulation at S phase at 10 uM after 24 hrs by propidium iodide staining-based flow cytometric analysis (reference value: 50.3%); format: functional
# MCF7 [6] = assay: Cell cycle arrest in human MCF7 cells assessed as accumulation at S phase at 10 uM after 24 hrs by propidium iodide staining-based flow cytometric analysis (reference value: 34.1%); format: functional; procedure, shortened: as §2
# K562 [7] = assay: Cell cycle arrest in human K562 cells assessed as accumulation at G1 phase at 10 uM after 24 hrs by propidium iodide staining-based flow cytometric analysis (reference value: 34.6%); format: functional
# MCF7 [8] = assay: Cell cycle arrest in human MCF7 cells assessed as accumulation at G1 phase at 10 uM after 24 hrs by propidium iodide staining-based flow cytometric analysis (reference value: 60.7%); format: functional; procedure, shortened: as §2
# K562 [9] = assay: Cell cycle arrest in human K562 cells assessed as accumulation at sub G1 phase at 10 uM after 24 hrs by propidium iodide staining-based flow cytometric analysis (reference value: 15%); format: functional
# K562 [10] = assay: Cell cycle arrest in human K562 cells assessed as accumulation at G2/M phase at 10 uM after 24 hrs by propidium iodide staining-based flow cytometric analysis (reference value: 15%); format: functional
# MCF7 [11] = assay: Cell cycle arrest in human MCF7 cells assessed as accumulation at sub G1 phase at 10 uM after 24 hrs by propidium iodide staining-based flow cytometric analysis (reference value: 7.1%); format: functional; procedure, shortened: as §2
# MCF7 [12] = assay: Cell cycle arrest in human MCF7 cells assessed as accumulation at G1 phase at 83 nM after 24 hrs by propidium iodide staining-based flow cytometric analysis (reference value: 60.7%); format: functional; procedure, shortened: as §2
# K562 [13] = assay: Cell cycle arrest in human K562 cells assessed as accumulation at S phase at 83 nM after 24 hrs by propidium iodide staining-based flow cytometric analysis (reference value: 50.3%); format: functional
# K562 [14] = assay: Cell cycle arrest in human K562 cells assessed as accumulation at G2/M phase assessed as accumulation of histone H3 phosphorylation at serine 10 residues at 40 ng/ml uM after 24 hrs by propidium iodide staining-based flow cytometric analysis (reference value: 2.2%); format: functional
# K562 [15] = assay: Cell cycle arrest in human K562 cells assessed as accumulation at sub G1 phase at 83 nM after 24 hrs by propidium iodide staining-based flow cytometric analysis (reference value: 15%); format: functional
# MCF7 [16] = assay: Cell cycle arrest in human MCF7 cells assessed as accumulation at G2/M phase at 83 nM after 24 hrs by propidium iodide staining-based flow cytometric analysis (reference value: 5.3%); format: functional; procedure, shortened: as §2
# K562 [17] = assay: Cell cycle arrest in human K562 cells assessed as accumulation at G2/M phase at 83 nM after 24 hrs by propidium iodide staining-based flow cytometric analysis (reference value: 15%); format: functional
# MCF7 [18] = assay: Cell cycle arrest in human MCF7 cells assessed as accumulation at sub G1 phase at 83 nM after 24 hrs by propidium iodide staining-based flow cytometric analysis (reference value: 7.1%); format: functional; procedure, shortened: as §2
# K562 [19] = assay: Cell cycle arrest in human K562 cells assessed as accumulation at G1 phase at 83 nM after 24 hrs by propidium iodide staining-based flow cytometric analysis (reference value: 34.6%); format: functional
# MCF7 [20] = assay: Cell cycle arrest in human MCF7 cells assessed as accumulation at S phase at 83 nM after 24 hrs by propidium iodide staining-based flow cytometric analysis (reference value: 34.1%); format: functional; procedure, shortened: as §2
# K562 [21] = assay: Cell cycle arrest in human K562 cells assessed as accumulation at G2/M phase at 0.25 uM after 24 hrs by propidium iodide staining-based flow cytometric analysis (reference value: 15%); format: functional
# K562 [22] = assay: Cell cycle arrest in human K562 cells assessed as accumulation at S phase at 0.25 uM after 24 hrs by propidium iodide staining-based flow cytometric analysis (reference value: 50.3%); format: functional
# K562 [23] = assay: Cell cycle arrest in human K562 cells assessed as accumulation at sub G1 phase at 0.25 uM after 24 hrs by propidium iodide staining-based flow cytometric analysis (reference value: 15%); format: functional
# MCF7 [24] = assay: Cell cycle arrest in human MCF7 cells assessed as accumulation at S phase at 0.25 uM after 24 hrs by propidium iodide staining-based flow cytometric analysis (reference value: 34.1%); format: functional; procedure, shortened: as §2
# MCF7 [25] = assay: Cell cycle arrest in human MCF7 cells assessed as accumulation at sub G1 phase at 0.25 uM after 24 hrs by propidium iodide staining-based flow cytometric analysis (reference value: 7.1%); format: functional; procedure, shortened: as §2
# MCF7 [26] = assay: Cell cycle arrest in human MCF7 cells assessed as accumulation at G2/M phase at 0.25 uM after 24 hrs by propidium iodide staining-based flow cytometric analysis (reference value: 5.3%); format: functional; procedure, shortened: as §2
# K562 [27] = assay: Cell cycle arrest in human K562 cells assessed as accumulation at G1 phase at 0.25 uM after 24 hrs by propidium iodide staining-based flow cytometric analysis (reference value: 34.6%); format: functional
# MCF7 [28] = assay: Cell cycle arrest in human MCF7 cells assessed as accumulation at G1 phase at 0.25 uM after 24 hrs by propidium iodide staining-based flow cytometric analysis (reference value: 60.7%); format: functional; procedure, shortened: as §2
# Sequence of Cyclin-dependent kinase 1 (Homo sapiens) (P06493 whole entry, looked up): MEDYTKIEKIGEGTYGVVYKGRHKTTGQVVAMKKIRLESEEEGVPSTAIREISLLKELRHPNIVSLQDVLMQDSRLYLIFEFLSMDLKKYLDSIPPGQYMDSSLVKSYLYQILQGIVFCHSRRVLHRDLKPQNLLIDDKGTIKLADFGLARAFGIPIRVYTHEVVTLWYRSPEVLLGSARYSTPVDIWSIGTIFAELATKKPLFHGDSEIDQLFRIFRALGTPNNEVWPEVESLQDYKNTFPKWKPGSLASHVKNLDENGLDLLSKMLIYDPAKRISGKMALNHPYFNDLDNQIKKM
GI50 (MCF7 [1]),inhibition [2],GI50 (K562 [3]),SMILES,Activity (MCF7 [4]),Activity (K562 [5]),Activity (MCF7 [6]),Activity (K562 [7]),Activity (MCF7 [8]),Activity (K562 [9]),Activity (K562 [10]),Activity (MCF7 [11]),also measured
98.8 µM,inactive,> 100 µM,CC(C)c1nccc2nn(-c3ccccc3)cc12,,,,,,,,,
22.2 µM,inactive,10 µM,Cc1nc(-c2ccsc2)cc2nn(-c3ccccc3)cc12,31.6%,29.2%,31.2%,26.2%,37.2%,45.7%,44.6%,22.7%,
> 100 µM,inactive,> 100 µM,c1ccc(-n2cc3cnccc3n2)cc1,,,,,,,,,
4.8 µM,inactive,3.4 µM,c1ccc(-c2cc3nn(-c4ccccc4)cc3cn2)cc1,17%,5.5%,26.2%,19.8%,56.8%,43%,74.7%,14.3%,
> 100 µM,inactive,> 100 µM,Cn1cc2cnc(-c3ccccc3)cc2n1,,,,,,,,,
13.3 µM,inactive,6.7 µM,CCCCc1cc2nn(-c3ccccc3)cc2cn1,33.7%,12.8%,30.3%,24.8%,36%,37.7%,62.3%,31.1%,
9.8 µM,inactive,8.3 µM,c1ccc(-n2cc3cnc(-c4ccsc4)cc3n2)cc1,31.4%,37.3%,29.1%,21.7%,39.5%,34.2%,41.1%,24.2%,
33.3 µM,inactive,12.9 µM,CCCCc1cc2nn(-c3ccccc3)cc2c(C(C)C)n1,9.4%,44.2%,24.5%,26.7%,66.1%,47.1%,29%,7.8%,
> 100 µM,inactive,> 100 µM,Cc1nccc2nn(-c3ccccc3)cc12,,,,,,,,,
17 µM,inactive,6.9 µM,CCCCCc1cc2nn(-c3ccccc3)cc2c(C)n1,31.7%,28.3%,18.1%,21.8%,50.2%,28.3%,49.9%,31.1%,
11.1 µM,inactive,8.5 µM,CCCCc1cc2nn(-c3ccccc3)cc2c(C)n1,27.5%,30.5%,24%,28.2%,48.5%,40.8%,41.4%,19.3%,

# Second part, the molecule before the results:
SMILES,GI50 (MCF7 [1]),inhibition [2],GI50 (K562 [3]),Activity (MCF7 [4]),Activity (K562 [5]),Activity (MCF7 [6]),Activity (K562 [7]),Activity (MCF7 [8]),Activity (K562 [9]),Activity (K562 [10]),Activity (MCF7 [11]),also measured
OCCc1cc2nn(-c3ccccc3)cc2cn1,> 100 µM,inactive,> 100 µM,,,,,,,,,
CC(C)c1nc(-c2ccccc2)cc2nn(-c3ccccc3)cc12,91 µM,inactive,36.8 µM,6.9%,46.6%,30.6%,35.1%,62.6%,21.3%,18.3%,6.7%,
Cc1nc(CCO)cc2nn(-c3ccccc3)cc12,> 100 µM,inactive,> 100 µM,,,,,,,,,
COC(=O)Nc1nc2cc(C(=O)c3cccs3)ccc2[nH]1 [NOCODAZOLE],,,,,,,,,,,,Activity (MCF7 [12]): 14.4%; Activity (K562 [13]): 26.8%; Activity (K562 [14]): 33.2%; Activity (K562 [15]): 49.4%; Activity (MCF7 [16]): 35.7%; Activity (K562 [17]): 69.7%; Activity (MCF7 [18]): 32.1%; Activity (K562 [19]): 3.6%; Activity (MCF7 [20]): 49.9%
Cc1nc(C2CC2)cc2nn(-c3ccccc3)cc12,63.5 µM,inactive,25.9 µM,6.3%,45.8%,30.2%,34.7%,63.6%,15.3%,19.6%,9%,
CC(=O)c1c(C)c2cnc(Nc3ccc(N4CCNCC4)cn3)nc2n(C2CCCC2)c1=O [PALBOCICLIB],,,,,,,,,,,,Activity (K562 [21]): 15.9%; Activity (K562 [22]): 30.1%; Activity (K562 [23]): 35%; Activity (MCF7 [24]): 5.5%; Activity (MCF7 [25]): 7.5%; Activity (MCF7 [26]): 4.6%; Activity (K562 [27]): 54%; Activity (MCF7 [28]): 90%
c1ccc(-n2cc3cnc(C4CC4)cc3n2)cc1,69.3 µM,inactive,60.5 µM,5.9%,52.2%,29.4%,32.3%,64.7%,19.6%,15.5%,7.5%,
Cc1nc(-c2ccccc2)cc2nn(-c3ccccc3)cc12,11 µM,inactive,6.3 µM,14.1%,36.1%,20.5%,13.7%,65.5%,46.2%,50.2%,11.9%,
